{"data": "Published values of several laboratories", "target": "Calcium/calmodulin-dependent protein kinase type 1D (CAMK1D, Homo sapiens, UniProt Q8IU85)", "note": "Compare with care: the assays were run in different laboratories."}
{"SMILES": "c1cncc(-c2cccc(Nc3nccc(NC4CCCCC4)n3)c2)c1", "test": "binding, competition with immobilised ligand", "setting": "10 µM", "remaining binding [%]": 72}
{"SMILES": "N#Cc1ccc(Nc2ccc3[nH]c(=O)[nH]c3c2)c(Cl)c1", "test": "cell-free assay, competition with immobilised ligand", "setting": "1 µM", "remaining binding [%]": 92}
{"SMILES": "Cc1cnc(Nc2ccc(C(=O)N3CCC(N4CCCC4)CC3)cc2)nc1-c1cc2ccccc2s1", "test": "binding, competition with immobilised ligand", "setting": "1 µM", "remaining binding [%]": 8.3}
{"SMILES": "O=C(N1CCS(=O)(=O)CC1)N1C[C@H](c2ccc(OC(F)(F)F)cc2)C[C@H](c2nc(C3CC3)no2)C1", "test": "cell-free assay, competition with immobilised ligand", "setting": "1 µM", "remaining binding [%]": 91}
{"SMILES": "CCN1CCN(Cc2ccc(C(=O)Nc3ccc(C)c(Oc4ccc5c(c4)CC(=O)N5)c3)cc2C(F)(F)F)CC1", "test": "binding, competition with immobilised ligand", "setting": "1 µM", "remaining binding [%]": 52}
{"SMILES": "O=S(=O)(NC1CCC(c2cc(F)ccc2F)(S(=O)(=O)c2ccc(Cl)cc2)CC1)C(F)(F)F (stereo not shown)", "test": "cell-free assay, competition with immobilised ligand", "setting": "1 µM", "remaining binding [%]": 79}
{"SMILES": "CC1CCCN1c1nccc(-c2cnn3ncccc23)n1 (stereo not shown)", "test": "binding", "setting": "1 µM", "remaining binding [%]": 100}
{"SMILES": "O=C(NS(=O)(=O)c1ccc(NCC2CCOCC2)c([N+](=O)[O-])c1)c1ccc(N2CCN(Cc3ccc(C(F)(F)F)cc3-c3ccc(Cl)cc3)CC2)cc1Oc1cnc2[nH]ccc2c1", "test": "cell-free assay, competition with immobilised ligand", "setting": "1 µM", "remaining binding [%]": 92}
{"SMILES": "N[C@@H]1CCN(c2nccc(-c3cnn4ncccc34)n2)C1", "test": "binding", "setting": "1 µM", "remaining binding [%]": 100}
{"SMILES": "Cc1nc(C2CCN(C(=O)c3ccc(OC(F)(F)F)cc3N)CC2)c2ncc(N3CCN(C)CC3)cc2n1", "test": "cell-free assay, competition with immobilised ligand", "setting": "1 µM", "remaining binding [%]": 100}
{"SMILES": "Cc1cnn2ncc(-c3ccnc(N(C)C)n3)c2c1", "test": "binding", "setting": "1 µM", "remaining binding [%]": 100}
{"SMILES": "FC(F)(F)Oc1cccc(-c2cnc3ccc(-c4ccncc4)nn23)c1", "test": "cell-free assay, competition with immobilised ligand", "setting": "5 µM", "remaining binding [%]": 67}
{"SMILES": "CN(c1nccc(-c2cnn3ncccc23)n1)C1CC1", "test": "binding", "setting": "1 µM", "remaining binding [%]": 100}
{"SMILES": "O=C(NCC1CCOCC1)c1n[nH]cc1NC(=O)c1c(F)cccc1F", "test": "binding, competition with immobilised ligand", "setting": "1 µM", "remaining binding [%]": 96}
{"SMILES": "C[C@@H]1CCN(c2nccc(-c3cnn4ncccc34)n2)C1", "test": "binding", "setting": "1 µM", "remaining binding [%]": 86}
{"SMILES": "COc1ccc2c(c1)O[C@@H](c1ccc(OC)c(OC)c1)C[C@H]2NC(=O)C1(c2ccc3c(c2)OC(F)(F)O3)CC1", "test": "cell-free assay, competition with immobilised ligand", "setting": "1 µM", "remaining binding [%]": 94}
{"SMILES": "COc1cnc(Nc2cccc(S(N)(=O)=O)c2)nc1N1CCN(c2ccccc2)C(=O)C1", "test": "binding, competition with immobilised ligand", "setting": "1 µM", "remaining binding [%]": 99}
{"SMILES": "COc1ccnn2ncc(-c3ccnc(N(C)C)n3)c12", "test": "binding", "setting": "1 µM", "remaining binding [%]": 100}
{"SMILES": "O=C(c1ccc(Nc2nccc(-c3cc4ccccc4s3)n2)cc1)N1CCC(N2CCCC2)CC1", "test": "binding, competition with immobilised ligand", "setting": "1 µM", "remaining binding [%]": 31}
{"SMILES": "F[C@@H]1CCN(c2nccc(-c3cnn4ncccc34)n2)C1", "test": "binding", "setting": "1 µM", "remaining binding [%]": 100}
{"SMILES": "O=C(O)[C@H]1[C@H](Cn2nnc3ccccc3c2=O)CC[C@@H]1C(=O)c1ccc(OCCC2CCOCC2)cc1", "test": "cell-free assay, competition with immobilised ligand", "setting": "1 µM", "remaining binding [%]": 96}
{"SMILES": "O=C(c1ccc(Nc2ncc(Cl)c(-c3cc4ccccc4s3)n2)cc1)N1CCC(N2CCCC2)CC1", "test": "binding, competition with immobilised ligand", "setting": "1 µM", "remaining binding [%]": 29}
